The results in this text go back to ChEMBL document CHEMBL5046219, “Optimization of N-Phenylpropenoyl-l-amino Acids as Potent and Selective Inducible Nitric Oxide Synthase Inhibitors for Parkinson's Disease” (J Med Chem, 2021).

Active and inactive are the calls of the source. No cut-off for these calls is given here.

The target of one data set is T1, Nitric oxide synthase 3 (Homo sapiens, UniProt P29474).
T1 sequence (P29474 whole entry): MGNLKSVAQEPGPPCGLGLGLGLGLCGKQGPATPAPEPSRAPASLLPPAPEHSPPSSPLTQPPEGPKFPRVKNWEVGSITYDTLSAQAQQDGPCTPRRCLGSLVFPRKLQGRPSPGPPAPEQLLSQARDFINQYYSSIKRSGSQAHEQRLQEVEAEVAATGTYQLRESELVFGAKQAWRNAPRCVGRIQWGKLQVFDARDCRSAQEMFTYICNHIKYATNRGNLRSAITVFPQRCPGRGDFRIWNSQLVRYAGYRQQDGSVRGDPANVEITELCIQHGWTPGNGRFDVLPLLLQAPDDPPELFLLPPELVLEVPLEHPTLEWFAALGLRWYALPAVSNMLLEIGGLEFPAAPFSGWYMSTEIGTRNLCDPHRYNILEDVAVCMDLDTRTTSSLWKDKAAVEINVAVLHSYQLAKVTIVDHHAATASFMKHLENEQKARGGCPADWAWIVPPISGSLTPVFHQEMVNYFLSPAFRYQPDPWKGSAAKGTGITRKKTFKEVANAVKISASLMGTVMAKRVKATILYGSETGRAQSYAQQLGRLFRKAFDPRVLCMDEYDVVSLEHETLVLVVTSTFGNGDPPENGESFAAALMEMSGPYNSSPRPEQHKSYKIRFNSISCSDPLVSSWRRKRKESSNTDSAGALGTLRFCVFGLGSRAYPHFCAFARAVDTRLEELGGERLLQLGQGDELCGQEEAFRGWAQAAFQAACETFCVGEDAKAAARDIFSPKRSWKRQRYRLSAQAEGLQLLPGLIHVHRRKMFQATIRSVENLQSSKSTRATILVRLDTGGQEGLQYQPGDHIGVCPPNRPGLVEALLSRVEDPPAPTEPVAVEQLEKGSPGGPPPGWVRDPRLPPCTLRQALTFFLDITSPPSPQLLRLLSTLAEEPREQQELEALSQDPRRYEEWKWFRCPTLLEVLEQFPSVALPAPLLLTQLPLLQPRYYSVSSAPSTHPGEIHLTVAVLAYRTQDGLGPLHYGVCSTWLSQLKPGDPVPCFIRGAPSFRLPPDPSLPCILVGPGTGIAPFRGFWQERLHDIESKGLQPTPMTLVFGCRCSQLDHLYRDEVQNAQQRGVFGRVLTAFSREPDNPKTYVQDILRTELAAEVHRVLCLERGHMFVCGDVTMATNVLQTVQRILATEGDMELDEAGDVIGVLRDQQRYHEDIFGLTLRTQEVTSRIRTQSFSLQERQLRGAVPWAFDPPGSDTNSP
The data set can be described thus: Inhibition of human eNOS assessed as reduction in L-[3H]-citrulline level using L-[3H]-arginine as substrate incubated for 1 hr.

The next data set deals with BV-2. Nature of the data set: Anti-neuroinflammation in mouse BV-2 cells assessed as inhibition of LPS-induced NO production at 1 uM preincubated for 6 hrs followed by LPS addition measured after 24 hrs by Griess reagent based assay. It counts as functional. Summed up:
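BV-2 murine microglia were grown in DMEM with 10% FBS at 37 °C and 5% CO2, then seeded at 5 × 10³ cells/well. After 24 h, compound was added at 1 μM. LPS (500 ng/mL) followed 6 h later. After a further 24 h, medium was collected and NO was read at 540 nm with a colorimetric NO detection kit.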

The target of data set [1] is Nitric oxide sythases; iNOS & nNOS (Homo sapiens) (UniProt P29475+P35228). Nature of the data set: Selectivity ratio of IC50 for human nNOS to IC50 for human iNOS. It counts as protein assay. Summed up:
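Human nNOS and human iNOS each converting [³H]arginine (10 nM) to [³H]citrulline, with [¹⁴C]citrulline (80−120 nM) as internal standard, in 50 mM HEPES at 37 °C for 1 h. Cofactors were NADP⁺, G6P/G6PDH, MgCl₂, FAD, FMN and BH₄; nNOS also had calmodulin, CaCl₂ and glutathione. Eight concentrations (0.01−10 μM). Stopped with MES, passed over cation-exchange resin, filtrate counted. Background set with 10 μM AMT. Each IC50 from a curve, repeated three times.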

Another data set concerns the target Nitric oxide synthase 1 (Homo sapiens, UniProt P29475). The data set can be described thus: Inhibition of human nNOS assessed as reduction in L-[3H]-citrulline level using L-[3H]-arginine as substrate incubated for 1 hr.
Data set [2] has as its target Nitric oxide synthase, inducible (Homo sapiens, UniProt P35228). The data set can be described thus: Inhibition of human iNOS assessed as reduction in L-[3H]-citrulline level using L-[3H]-arginine as substrate incubated for 1 hr.
The next data set is filed under the species Homo sapiens. The data set can be described thus: Selectivity ratio of IC50 for human eNOS to IC50 for human iNOS. Summed up:
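Human iNOS, eNOS or nNOS was incubated 1 h at 37 °C in 50 mM HEPES with 10 nM [3H]arginine and [14C]citrulline internal standard. Cofactors were NADP⁺, G6P, G6P dehydrogenase, MgCl2, FAD, FMN and BH4. eNOS and nNOS reactions also contained 25 nM calmodulin, 0.5 mM CaCl2 and 3.5 mM glutathione. Reactions were stopped with MES and passed through cation exchange resin, and [3H]citrulline was counted. Background was set with 10 μM AMT. IC50 values came from eight concentrations (0.01–10 μM), in three repeated experiments.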

Data set [3] can be described thus: Effective permeability of compound in PBS buffer at pH 7.4 at 200 uM incubated for 17 hrs by PAMPA-BBB assay. It counts as ADME. To be noted: read-out: Peff. The gist of the method:
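PAMPA-BBB: the donor filter was coated with porcine brain lipid (20 mg/mL in dodecane). Compound was loaded at 200 μM in 10 mM PBS pH 7.4, with PBS as acceptor. Plates were incubated 17 h at 25 °C in saturated humidity with 100 rpm orbital shaking. Donor and acceptor concentrations were read by UV and Pe was calculated from the flux equation. Values are the mean of triplicates with SD.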
For orientation: PAMPA measures passive passage across an artificial lipid membrane.

Data set [4] in a line: Cmax in Balb/c mouse blood at 30 mg/kg, po administered as single dose measured upto 24 hrs by LC-MS analysis. It counts as ADME, organism-based. The arrangement: route oral, dose 30 mg/kg, time <=24. Summed up: (§1)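 Male BALB/c mice were fasted 16 h and then given a single intragastric dose of 30 mg/kg. Blood and brain were collected after decapitation at 5, 10, 15 and 30 min and at 1, 2, 6, 8, 12 and 24 h. Plasma was obtained by centrifugation and brains were homogenized in saline. Samples underwent methanol protein precipitation and single-quadrupole LC-MS on a C18 column at 30 °C, using isocratic 40% acetonitrile with 0.1% formic acid.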

Data set [5] is described as follows: Cmax in Balb/c mouse brain at 30 mg/kg, po administered as single dose measured upto 24 hrs by LC-MS analysis. It counts as ADME, organism-based. Further details: route oral, dose 30 mg/kg, time <=24. Summed up:
as §1

A short description of data set [6]: AUC (0 to infinity) in Balb/c mouse blood at 30 mg/kg, po administered as single dose measured upto 24 hrs by LC-MS analysis. Further details: route oral, dose 30 mg/kg, time <=24. It counts as ADME, organism-based. The gist of the method:
as §1

A short description of data set [7]: Half life in Balb/c mouse brain at 30 mg/kg, po administered as single dose measured upto 24 hrs by LC-MS analysis. It counts as ADME, organism-based. Summed up:
as §1

Data set [8] can be described thus: AUC (0 to infinity) in Balb/c mouse brain at 30 mg/kg, po administered as single dose measured upto 24 hrs by LC-MS analysis. It counts as ADME, organism-based. The arrangement: route oral, dose 30 mg/kg, time <=24. Summed up:
as §1

Data set [9] in a line: Half life in Balb/c mouse blood at 30 mg/kg, po administered as single dose measured upto 24 hrs by LC-MS analysis. It counts as ADME, organism-based. The gist of the method:
as §1

Nitric oxide synthase 1, sequence (P29475 whole entry): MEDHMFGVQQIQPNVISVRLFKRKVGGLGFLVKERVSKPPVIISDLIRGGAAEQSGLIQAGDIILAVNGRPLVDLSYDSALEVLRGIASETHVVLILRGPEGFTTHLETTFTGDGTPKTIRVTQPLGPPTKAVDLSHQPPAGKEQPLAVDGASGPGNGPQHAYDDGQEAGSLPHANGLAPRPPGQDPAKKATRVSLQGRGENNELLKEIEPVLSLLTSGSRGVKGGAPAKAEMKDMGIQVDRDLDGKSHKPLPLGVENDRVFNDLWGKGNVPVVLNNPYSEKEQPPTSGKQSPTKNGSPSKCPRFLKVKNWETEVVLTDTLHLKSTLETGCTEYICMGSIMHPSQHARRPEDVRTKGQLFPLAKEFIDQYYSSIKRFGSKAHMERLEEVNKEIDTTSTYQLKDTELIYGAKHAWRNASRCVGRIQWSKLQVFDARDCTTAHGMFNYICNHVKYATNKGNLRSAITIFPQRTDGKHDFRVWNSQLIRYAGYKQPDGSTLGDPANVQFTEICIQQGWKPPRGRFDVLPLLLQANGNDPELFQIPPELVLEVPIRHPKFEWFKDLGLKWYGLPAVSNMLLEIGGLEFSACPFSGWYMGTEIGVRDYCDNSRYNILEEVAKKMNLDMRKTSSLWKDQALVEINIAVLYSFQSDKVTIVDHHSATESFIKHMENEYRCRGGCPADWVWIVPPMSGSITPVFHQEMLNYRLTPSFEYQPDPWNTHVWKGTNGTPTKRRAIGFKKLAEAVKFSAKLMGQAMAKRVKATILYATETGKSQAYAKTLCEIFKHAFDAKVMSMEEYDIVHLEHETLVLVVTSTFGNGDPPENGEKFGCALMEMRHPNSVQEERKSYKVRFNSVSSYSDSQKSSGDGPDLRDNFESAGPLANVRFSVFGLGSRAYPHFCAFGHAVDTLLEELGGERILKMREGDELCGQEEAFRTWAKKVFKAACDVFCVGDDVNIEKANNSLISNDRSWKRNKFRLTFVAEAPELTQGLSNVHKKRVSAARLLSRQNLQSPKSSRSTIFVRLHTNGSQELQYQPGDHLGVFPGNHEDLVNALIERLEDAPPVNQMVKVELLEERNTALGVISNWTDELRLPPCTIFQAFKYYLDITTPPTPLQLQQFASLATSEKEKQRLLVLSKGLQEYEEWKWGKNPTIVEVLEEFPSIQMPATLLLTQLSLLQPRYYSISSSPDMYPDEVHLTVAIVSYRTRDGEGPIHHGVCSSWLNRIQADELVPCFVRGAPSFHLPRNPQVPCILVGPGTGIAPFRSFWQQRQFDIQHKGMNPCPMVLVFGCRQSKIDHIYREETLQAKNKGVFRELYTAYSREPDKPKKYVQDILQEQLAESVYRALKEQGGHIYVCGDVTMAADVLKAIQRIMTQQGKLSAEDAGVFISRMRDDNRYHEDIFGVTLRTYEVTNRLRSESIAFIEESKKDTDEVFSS
Nitric oxide sythases; iNOS & nNOS (Homo sapiens), sequence (P29475 whole entry, looked up): as the sequence (P29475 whole entry) above
Nitric oxide sythases; iNOS & nNOS (Homo sapiens), sequence (P35228 whole entry, looked up): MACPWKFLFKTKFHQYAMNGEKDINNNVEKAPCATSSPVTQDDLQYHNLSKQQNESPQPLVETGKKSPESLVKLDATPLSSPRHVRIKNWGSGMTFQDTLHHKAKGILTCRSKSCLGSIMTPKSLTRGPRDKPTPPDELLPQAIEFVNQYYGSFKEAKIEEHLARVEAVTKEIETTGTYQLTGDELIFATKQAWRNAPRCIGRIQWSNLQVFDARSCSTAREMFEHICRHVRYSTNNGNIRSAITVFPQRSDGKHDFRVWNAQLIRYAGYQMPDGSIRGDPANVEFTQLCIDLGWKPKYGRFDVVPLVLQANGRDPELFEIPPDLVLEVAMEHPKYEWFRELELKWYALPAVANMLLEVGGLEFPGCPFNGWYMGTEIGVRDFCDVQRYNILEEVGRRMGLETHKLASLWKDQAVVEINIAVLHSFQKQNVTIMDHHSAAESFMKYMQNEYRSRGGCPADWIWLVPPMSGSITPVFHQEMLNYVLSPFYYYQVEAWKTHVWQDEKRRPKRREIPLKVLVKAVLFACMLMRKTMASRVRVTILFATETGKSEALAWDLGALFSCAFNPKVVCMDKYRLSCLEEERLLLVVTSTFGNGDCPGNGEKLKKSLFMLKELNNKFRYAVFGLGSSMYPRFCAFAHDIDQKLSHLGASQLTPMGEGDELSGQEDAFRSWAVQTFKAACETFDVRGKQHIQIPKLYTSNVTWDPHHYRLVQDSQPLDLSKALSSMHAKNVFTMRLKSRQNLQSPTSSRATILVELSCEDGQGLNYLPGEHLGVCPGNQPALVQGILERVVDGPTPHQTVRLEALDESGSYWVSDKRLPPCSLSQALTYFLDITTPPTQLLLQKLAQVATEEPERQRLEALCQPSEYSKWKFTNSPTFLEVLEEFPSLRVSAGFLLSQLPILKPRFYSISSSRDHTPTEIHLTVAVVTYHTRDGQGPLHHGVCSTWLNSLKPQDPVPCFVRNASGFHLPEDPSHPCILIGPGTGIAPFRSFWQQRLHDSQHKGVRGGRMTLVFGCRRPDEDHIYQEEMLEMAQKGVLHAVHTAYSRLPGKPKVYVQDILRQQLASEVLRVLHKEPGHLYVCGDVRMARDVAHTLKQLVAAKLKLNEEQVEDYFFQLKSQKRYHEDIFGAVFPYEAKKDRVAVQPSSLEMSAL
Nitric oxide synthase, inducible, sequence (P35228 whole entry): as the sequence (P35228 whole entry, looked up) above

With `O=C(/C=C/c1ccc(Cl)c(Cl)c1)N[C@@H](Cc1ccc(F)cc1)C(=O)O`, the IC50 (as a rule, the midpoint of a concentration-inhibition curve) on Nitric oxide synthase 3 worked out at 164 µM; at Nitric oxide synthase 1, 149 µM; in [2], 0.993 µM. Also, in the data set on BV-2, the outcome was Active. In addition, the Ratio IC50 in data set [1] stood at 149; in the data set listed under Homo sapiens, 165.
Regarding `CC(=N)NCc1cccc(CN)c1` [1400W], in data set [3], the Papp at 17 h, 200 µM turned out to be 3.18 ×10⁻⁶ cm/s.
Regarding `COc1cc(/C=C/C(=O)N[C@H](Cc2ccc(O)cc2)C(=O)O)ccc1O`, the figures for the IC50 (at Nitric oxide synthase 3; at Nitric oxide synthase 1; in data set [2]) were 46.6 µM, 40.3 µM and 0.892 µM, respectively. The Cmax (commonly the peak of the concentration-time curve) amounted to 1000 ng/mL in data set [4] and 40.2 ng/mL in data set [5]. In addition, the total exposure AUC(0-inf) (as a rule, the area under the concentration-time curve extrapolated to infinity) is 3450 ng·h/mL in [6] and 567 ng·h/mL in [8]. Moreover, in data set [3], the Papp at 17 h, 200 µM came out at 1.23 ×10⁻⁶ cm/s. In addition, the half-life (commonly the time in which the quantity being followed falls by half) in data set [7] was 0.9 h; in [9], 1.2 h. The figures for the Ratio IC50 (in data set [1]; in the data set listed under Homo sapiens) were 45 and 52, respectively.
For `O=C(/C=C/c1ccccc1Cl)N[C@@H](Cc1ccc(F)cc1)C(=O)O`, the IC50 is 147 µM at Nitric oxide synthase 3, 126 µM at Nitric oxide synthase 1 and 0.82 µM in data set [2]. The outcome with BV-2 was Active. Also, the Ratio IC50 in [1] came out at 153; in the data set filed under Homo sapiens, 180.
On to `CC(C)C[C@H](NC(=O)/C=C/c1ccc(Cl)c(Cl)c1)C(=O)O`, for which the figures for the IC50 (at Nitric oxide synthase 3; at Nitric oxide synthase 1; in [2]) were 29.7 µM, 29.6 µM and 0.765 µM, respectively. Further, the outcome in the data set with BV-2 was Active. In addition, the Ratio IC50 (in data set [1]; in the data set listed under Homo sapiens) was 39 throughout.
